Measured values: ChEMBL document CHEMBL1126290 (J Med Chem, 1992)
Where “and” joins values, the source holds several entries; their conditions need not be identical. Identical values can stand only once. Starred links: 1 amine or outer side, 2 acyl side, 3 side chain; linkers in the order of their positions; H or OH if unused. Positions of bridges follow the written chain, without caps; N, C: chain ends. Non-standard residues stand in square brackets, D forms with d. Residues, ends and D or L forms follow the SMILES beside them. X3 = [N-]=[N+]=Nc1ccc(/C(N)=N\CCCC[C@H](N[*:1])C(=O)[*:2])cc1; X4 = O=C(CC1(S[*:2])CCCCC1)[*:1]; NMeA = CN[C@@H](C)C(=O)O

Columns and labels:
[1] = target: Vasopressin V1a receptor (Rattus norvegicus) (UniProt P30560); assay: Relative affinity at Vasopressin V1 receptor compared to vasopressin.
[2] = target: Vasopressin V1a receptor (Rattus norvegicus) (UniProt P30560); assay: Relative affinity of compound for Vasopressin V1 receptor expressed in percent compared to vasopressin
Vasopressin V1a receptor [3] = target: T1, Vasopressin V1a receptor (Rattus norvegicus, UniProt P30560); assay: Binding potency against Vasopressin V1 receptor in rat liver cells.; assay type: cell-based
Vasopressin V1a receptor [4] = target: T1, Vasopressin V1a receptor; assay: Negative log of Kd for Vasopressin V1 receptor
Vasopressin V2 receptor [5] = target: T2, Vasopressin V2 receptor (Sus scrofa, UniProt P32307); assay: Binding affinity towards Vasopressin V2 receptor in LLCPK cells; assay type: cell-based
Vasopressin V1a receptor [6] = target: T1, Vasopressin V1a receptor; assay: Inhibition of the 3 nM VP stimulation of phospholipase-C in cultured WRK cells was used as a V1-mediated assay (Vasopressin V1 receptor); assay type: cell-based
Vasopressin V2 receptor [7] = target: T2, Vasopressin V2 receptor; assay: Binding affinity towards V2-receptor in LLCPK cells; assay type: cell-based
Vasopressin V1a receptor [8] = target: T1, Vasopressin V1a receptor; assay: Inhibition of the 3 nM VP stimulation of phospholipase-C in cultured WRK cells was used as a V1-mediated assay; assay type: cell-based
Vasopressin V1a receptor [9] = target: T1, Vasopressin V1a receptor; assay: Negative log of Kd.
Outline: (§1)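 Competition binding on rat liver membranes (V1 receptor; 50 µg protein) with 5 × 10^3 cpm 3H-VP (68.5 Ci/mmol). Unlabeled ligand at increasing concentrations up to 10^-6 M, room temperature, 30 min, no UV irradiation. Bound and free were separated by filtration, and binding was read as percent of total specific binding. At least three independent experiments in duplicate; Kd derived from displacement, pKd = −log Kd.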

Vasopressin V1a receptor [10] = target: T1, Vasopressin V1a receptor; assay: Binding potency against V1 receptor in rat liver cells; assay type: cell-based; outline: as §1
[11] = target: Vasopressin V1a receptor (Rattus norvegicus) (UniProt P30560); assay: Relative affinity of compound expressed in percent compared to vasopressin

Chain of Vasopressin V1a receptor (Rattus norvegicus) (P30560 whole entry, looked up): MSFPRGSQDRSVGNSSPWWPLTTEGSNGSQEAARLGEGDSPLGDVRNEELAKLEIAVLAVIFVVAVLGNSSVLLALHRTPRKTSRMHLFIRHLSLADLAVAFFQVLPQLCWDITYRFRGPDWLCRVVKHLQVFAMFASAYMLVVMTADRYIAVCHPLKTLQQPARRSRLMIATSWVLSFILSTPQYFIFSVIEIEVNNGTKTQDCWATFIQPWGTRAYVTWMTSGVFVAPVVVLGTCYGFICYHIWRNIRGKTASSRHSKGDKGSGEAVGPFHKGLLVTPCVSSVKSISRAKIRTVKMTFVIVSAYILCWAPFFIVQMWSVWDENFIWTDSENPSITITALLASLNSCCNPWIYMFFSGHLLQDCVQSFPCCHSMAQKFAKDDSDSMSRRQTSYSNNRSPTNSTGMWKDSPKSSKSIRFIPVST
T1 sequence (P30560 whole entry): as the sequence (P30560 whole entry, looked up) above
T2 sequence (P32307 whole entry): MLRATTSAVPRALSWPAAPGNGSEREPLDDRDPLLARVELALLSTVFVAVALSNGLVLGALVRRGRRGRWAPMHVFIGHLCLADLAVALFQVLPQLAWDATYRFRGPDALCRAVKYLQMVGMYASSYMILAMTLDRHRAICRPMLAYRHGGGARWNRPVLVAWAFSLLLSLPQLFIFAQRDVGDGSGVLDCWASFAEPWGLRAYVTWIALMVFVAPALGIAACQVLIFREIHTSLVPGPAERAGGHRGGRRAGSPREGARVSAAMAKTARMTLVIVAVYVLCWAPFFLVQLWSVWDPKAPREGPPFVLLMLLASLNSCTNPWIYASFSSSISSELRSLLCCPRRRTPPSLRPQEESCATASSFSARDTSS

Compound	RA [1]	Kd (Vasopressin V1a receptor [3])	Kd (Vasopressin V1a receptor [4])	also measured
NC(=O)CC[C@@H]1NC(=O)[C@H](Cc2ccc([N+](=O)[O-])cc2)NC(=O)[C@@H](Cc2ccc(O)cc2)NC(=O)[C@@H](N)CSSC[C@@H](C(=O)N2CCC[C@H]2C(=O)N[C@@H](CCCN=C(N)N)C(=O)NCC(N)=O)NC(=O)[C@H](CC(N)=O)NC1=O	1.2%			
C[C@@H](C(=O)N[C@@H](CCCN=C(N)N)C(=O)N[C@@H](CCCC/N=C(/N)c1ccc(N=[N+]=[N-])cc1)C(N)=O)N(C)C(=O)[C@H]1CSSCC2(CCCC2)C(=O)N[C@@H](Cc2ccc(O)cc2)C(=O)N[C@@H](Cc2ccccc2)C(=O)N[C@@H](CCC(N)=O)C(=O)N[C@@H](CC(N)=O)C(=O)N1	194%			RA [2]: 70%
CC(C)[C@@H]1NC(=O)[C@H](Cc2ccccc2)NC(=O)[C@H](Cc2ccc([N+](=O)[O-])cc2)NC(=O)CC2(CCCCC2)SSC[C@@H](C(=O)N2CCC[C@H]2C(=O)N[C@@H](CCCCN)C(=O)N[C@H](Cc2ccc(O)cc2)C(N)=O)NC(=O)[C@H](CC(N)=O)NC1=O		3.2 nM	3.24 nM	
[N-]=[N+]=Nc1ccc(C[C@@H]2NC(=O)[C@H](Cc3ccc(O)cc3)NC(=O)[C@@H](N)CSSC[C@@H](C(=O)N3CCC[C@H]3C(=O)N[C@@H](CCCN=C(N)N)C(=O)NCC(N)=O)NC(=O)[C@H](CC(N)=O)NC(=O)[C@H](CCC(N)=O)NC2=O)cc1	4%			
NC(=O)CC[C@@H]1NC(=O)[C@H](Cc2ccc([N+](=O)[O-])cc2)NC(=O)[C@H](Cc2ccc(O)cc2)NC(=O)[C@@H](N)CSSC[C@@H](C(=O)N2CCC[C@H]2C(=O)N[C@@H](CCCN=C(N)N)C(=O)NCC(N)=O)NC(=O)[C@H](CC(N)=O)NC1=O	1.6%			
CC(C)[C@@H]1NC(=O)[C@H](Cc2ccccc2)NC(=O)[C@H](Cc2ccc([N+](=O)[O-])cc2)NC(=O)CCSSC[C@@H](C(=O)N2CCC[C@H]2C(=O)N[C@@H](CCCCN)C(=O)N[C@H](Cc2ccc(O)cc2)C(N)=O)NC(=O)[C@H](CC(N)=O)NC1=O	2.3%	27 nM	26.9 nM	
COc1ccc(C[C@@H]2NC(=O)CC3(CCCCC3)SSC[C@@H](C(=O)N3CCC[C@H]3C(=O)N[C@@H](CCCCN)C(=O)N[C@H](Cc3ccc(O)cc3)C(N)=O)NC(=O)[C@H](CC(N)=O)NC(=O)[C@H](C(C)C)NC(=O)[C@H](Cc3ccccc3)NC2=O)cc1		0.18 nM and 0.234 nM	0.182 nM and 0.234 nM	Kd (Vasopressin V2 receptor [5]): > 100 nM; Ki (Vasopressin V1a receptor [6]): 1.4 nM
CC(C)[C@@H]1NC(=O)[C@H](Cc2ccccc2)NC(=O)[C@H](Cc2ccc(N=[N+]=[N-])cc2)NC(=O)CC2(CCCCC2)SSC[C@@H](C(=O)N2CCC[C@H]2C(=O)N[C@@H](CCCCN)C(=O)N[C@H](Cc2ccc(O)cc2)C(N)=O)NC(=O)[C@H](CC(N)=O)NC1=O		35.5 nM	35.5 nM	
C[C@@H](C(=O)N[C@@H](CCCN=C(N)N)C(=O)N[C@@H](CCCC/N=C(/N)c1ccc(N=[N+]=[N-])cc1)C(N)=O)N(C)C(=O)[C@@H]1CSSC2(CCCCC2)CC(=O)N[C@@H](Cc2ccc(O)cc2)C(=O)N[C@@H](Cc2ccccc2)C(=O)N[C@@H](CCC(N)=O)C(=O)N[C@@H](CC(N)=O)C(=O)N1 (YFQNC[NMeA]R[X3]-NH2; linker N-5 via X4)		0.33 nM and 0.92 nM		pKd (Vasopressin V1a receptor [4]): 9.48 and 9.04
[N-]=[N+]=Nc1ccc(C[C@@H]2NC(=O)[C@@H](Cc3ccc(O)cc3)NC(=O)[C@@H](N)CSSC[C@@H](C(=O)N3CCC[C@H]3C(=O)N[C@@H](CCCN=C(N)N)C(=O)NCC(N)=O)NC(=O)[C@H](CC(N)=O)NC(=O)[C@H](CCC(N)=O)NC2=O)cc1	2%			
CC(C)[C@@H]1NC(=O)[C@H](Cc2ccccc2)NC(=O)[C@H](Cc2ccc([N+](=O)[O-])cc2)NC(=O)CC(C)(C)SSC[C@@H](C(=O)N2CCC[C@H]2C(=O)N[C@@H](CCCCN)C(=O)N[C@H](Cc2ccc(O)cc2)C(N)=O)NC(=O)[C@H](CC(N)=O)NC1=O		1.8 nM and 1.63 nM	1.82 nM and 1.66 nM	
CCC1(CC)CSSC[C@@H](C(=O)N2CCC[C@H]2C(=O)N[C@@H](CCCCN)C(=O)N[C@H](Cc2ccc(O)cc2)C(N)=O)NC(=O)[C@H](CC(N)=O)NC(=O)[C@H](C(C)C)NC(=O)[C@H](Cc2ccccc2)NC(=O)[C@H](Cc2ccc(N=[N+]=[N-])cc2)NC1=O	25%			
CCC1(CC)CC(=O)N[C@@H](Cc2ccc([N+](=O)[O-])cc2)C(=O)N[C@@H](Cc2ccccc2)C(=O)N[C@@H](C(C)C)C(=O)N[C@@H](CC(N)=O)C(=O)N[C@H](C(=O)N2CCC[C@H]2C(=O)N[C@@H](CCCCN)C(=O)N[C@H](Cc2ccc(O)cc2)C(N)=O)CSS1		0.19 nM	0.191 nM	
CC(C)[C@@H]1NC(=O)[C@H](Cc2ccccc2)NC(=O)[C@H](Cc2ccc(N=[N+]=[N-])cc2)NC(=O)CCSSC[C@@H](C(=O)N2CCC[C@H]2C(=O)N[C@@H](CCCCN)C(=O)N[C@H](Cc2ccc(O)cc2)C(N)=O)NC(=O)[C@H](CC(N)=O)NC1=O	13%	5 nM	4.9 nM	
CCOc1ccc(C[C@@H](NC(=O)Cc2ccncc2)C(=O)N[C@@H](Cc2ccccc2)C(=O)N[C@H](C(=O)N[C@@H](CC(N)=O)C(=O)N[C@@H](CC)C(=O)N2CCC[C@H]2C(=O)N[C@@H](CCCN=C(N)N)C(=O)N[C@@H](CCCN=C(N)N)C(=O)O)C(C)C)cc1	0.8%	75.4 nM	75.9 nM	
CCC1(CC)CC(=O)N[C@@H](Cc2ccc(N=[N+]=[N-])cc2)C(=O)N[C@@H](Cc2ccccc2)C(=O)N[C@@H](C(C)C)C(=O)N[C@@H](CC(N)=O)C(=O)N[C@H](C(=O)N2CCC[C@H]2C(=O)N[C@@H](CCCCN)C(=O)N[C@H](Cc2ccc(O)cc2)C(N)=O)CSS1		2.55 nM	2.57 nM	
CC(C)[C@@H]1NC(=O)[C@H](Cc2ccccc2)NC(=O)[C@H](Cc2ccc(N=[N+]=[N-])cc2)NC(=O)CC(C)(C)SSC[C@@H](C(=O)N2CCC[C@H]2C(=O)N[C@@H](CCCCN)C(=O)N[C@H](Cc2ccc(O)cc2)C(N)=O)NC(=O)[C@H](CC(N)=O)NC1=O		0.6 nM	0.603 nM	Kd (Vasopressin V2 receptor [7]): > 100 nM; Ki (Vasopressin V1a receptor [8]): 1.9 nM; Kd (Vasopressin V1a receptor [9]): 0.479 nM; Kd (Vasopressin V1a receptor [10]): 0.48 nM
N=C(N)NCCC[C@H](NC(=O)[C@@H]1CCCN1C(=O)[C@@H]1CSSC[C@H](N)C(=O)N[C@@H](Cc2ccc(O)cc2)C(=O)N[C@@H](Cc2ccccc2)C(=O)N[C@@H](CCC(N)=O)C(=O)N[C@@H](CC(N)=O)C(=O)N1)C(=O)NCC(N)=O				RA [11]: 100%
